This is a sample that favours compounds with a hit; in the whole collection about 3% have one here.
Casp6 inh – blocks human caspase-6 cleavage activity. P55212. purified caspase-6, Z-VEID-R110 cleavage fluorescence. inhibition, % at 12.5 µM. 350,000 tested, 0.53% active. AID 686996;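 active = mean inhibition across replicates at least about 35%, with every replicate also reaching that limit, limit read from the data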;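 also: 0% = median of neutral control wells and 100% = no fluorescence left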
Target sequence (P55212 24-179 limits assumed): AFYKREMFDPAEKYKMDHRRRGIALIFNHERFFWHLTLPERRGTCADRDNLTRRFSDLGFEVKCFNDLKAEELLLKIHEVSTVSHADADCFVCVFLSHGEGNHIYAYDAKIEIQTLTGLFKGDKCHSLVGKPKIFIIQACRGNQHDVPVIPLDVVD
Target sequence (P55212 194-293 limits assumed): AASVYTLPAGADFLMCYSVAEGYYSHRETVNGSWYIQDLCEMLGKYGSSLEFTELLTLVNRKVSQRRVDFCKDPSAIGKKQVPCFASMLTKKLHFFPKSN
MITF act – increases MITF-driven TRPM1 promoter luciferase signal; SK-MEL-5 TRPM1-promoter luciferase, 24 h; % of positive control, neutral wells = 0; activation, % at 12.5 µM; 300,000 tested, 0.75% active;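 active = mean activation of at least 80% with every replicate also reaching 80%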;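 also: 0% = neutral control wells and 100% = parthenolide positive control wells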
esBAF inh – SWI/SNF esBAF complex inhibition; mouse ES cells, Bmi1-luciferase knock-in reporter, 24 h; 100% = twice the neutral-well signal; reporter increase, % at 12.5 µM; 350,000 tested, 2% active; AID 602393; in the data active = activation above about 40%;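 also: 0% = median of the plate's neutral control wells and 100% = double that signal; a rise in the Bmi1 reporter signal indicates esBAF inhibition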
NSD2 HMT inh – inhibitors of human histone methyltransferase NSD2; O96028; NSD2 peptide methylation, AlphaScreen, 120 min; inhibition, % at 12.5 µM; 310,000 tested, 0.54% active; AID 743445; in the data active = inhibition above about 50%
XiGFP reactiv – activators of X-chromosome reactivation in mouse fibroblasts. XiGFP mouse fibroblasts, % GFP-positive cells imaging, 3 d; cells co-treated with 5-aza-dC sensitizer; scaled so ellipticine positive control = 100%. activation, % at 7.58 µM. 360,000 tested, 0.055% active;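 active = mean normalized replicate activation at least 10% and every replicate at or above 10%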;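 also: 0% = median of on-plate neutral control wells and 100% = ellipticine 6 µM median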
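System: SV40-immortalized XiGFP fibroblast cells, line 68-5-11 / Incubation: 3-day compound exposure, then 15 min fixation at room temperature / Compound: single concentration per compound, delivered by pin transfer / Buffer or medium: DMEM plus 5-aza-dC sensitizer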
Wnt act – activates Wnt/beta-catenin signaling in a reporter cell assay; activator, plate reader; 300,000 tested, 1.2% active; activation, % at 9.35 µM; in the data active = activation above about 30%, passing the limit was not always enough;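 also: 0% = neutral control wells and 100% = positive control wells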
Active calls of the source: *.

Results for COc1ccc(/C=C/C(=O)NC(=S)N2CCOCC2)cc1 ?
Casp6 inh: 2; MITF act: 63; esBAF inh: 31; NSD2 HMT inh: -4; XiGFP reactiv: 0; Wnt act: 14

Results for COc1ccc2nc(NC(=O)c3ccc([N+](=O)[O-])o3)sc2c1 ?
Casp6 inh: 7; esBAF inh: 36; NSD2 HMT inh: 6; XiGFP reactiv: 0; Wnt act: 7

What do the screens show for `COc1ccc(CCNC(=O)CSc2nc3ccsc3c(=O)n2Cc2ccccn2)cc1OC`?
Casp6 inh: -7; esBAF inh: 43*; NSD2 HMT inh: -3; XiGFP reactiv: 0; Wnt act: 3

Results for CSc1ccccc1OCc1cc(C(=O)N2CCN(c3ccccc3)CC2C)no1 (centres undefined) ?
Casp6 inh: -1; MITF act: 44; esBAF inh: 54*; NSD2 HMT inh: 3; XiGFP reactiv: 0; Wnt act: 17

What do the screens show for `Cc1cccc(C)c1OCC(=O)Nc1ccc2c(c1)OCCO2`?
Casp6 inh: 0; MITF act: 35; esBAF inh: 43*; NSD2 HMT inh: 24; XiGFP reactiv: 0; Wnt act: 18

What do the screens show for `O=C1N[C@H](Cc2ccccc2)COCc2cn(nn2)CC[C@@H]1Cc1ccc(Cl)cc1`?
XiGFP reactiv: 0

Results for CNc1cc(-c2cnn(CC(C)C)c2)ncn1 ?
Casp6 inh: -2; esBAF inh: 51*; NSD2 HMT inh: -3; XiGFP reactiv: 0; Wnt act: inconclusive

What do the screens show for `O=C(Nc1nc2ccccc2[nH]1)c1cccc(Br)c1`?
Casp6 inh: 3; MITF act: 15; esBAF inh: 51*; NSD2 HMT inh: 3; XiGFP reactiv: 0; Wnt act: 24

What do the screens show for `Cc1cc(Cl)ccc1OCC(=O)Nc1ccccc1CO`?
MITF act: 37; esBAF inh: 42*; NSD2 HMT inh: -5; Wnt act: 17

Results for CCc1ccccc1NC(=O)c1cccc(NC(=O)/C=C/c2ccco2)c1 ?
MITF act: 2; NSD2 HMT inh: 0; XiGFP reactiv: 0; Wnt act: 110*

How did Oc1ccc(NC(=S)N=Nc2c(O)[nH]c3ccccc23)cc1 do in these assays?
Casp6 inh: 22; MITF act: 34; esBAF inh: 65*; NSD2 HMT inh: 20; XiGFP reactiv: 0; Wnt act: inconclusive

What do the screens show for `CC(=O)Nc1ccc2nc3ccccc3nc2c1`?
Casp6 inh: 16; esBAF inh: 42*; NSD2 HMT inh: 4; XiGFP reactiv: 0; Wnt act: 47*

What do the screens show for `Cc1ccsc1/C=C1\Oc2cc(O)ccc2C1=O`?
Casp6 inh: 3; esBAF inh: 51*; XiGFP reactiv: 0; Wnt act: 0

How did O=C(C[C@@H]1C[C@H]2c3cc(NC(=O)Nc4ccccc4F)ccc3O[C@H]2[C@H](CO)O1)NCc1cc(F)ccc1F do in these assays?
Casp6 inh: 1; esBAF inh: 14; XiGFP reactiv: 0

What do the screens show for `O=C(CSc1nc2ccccc2c(=O)n1NC(=O)c1ccccc1)c1ccc(Cl)cc1`?
MITF act: 42; esBAF inh: -8; NSD2 HMT inh: -1; Wnt act: 32*

What do the screens show for `Cc1ccc(S(=O)(=O)N(C)C[C@H]2Oc3ncc(-c4ccccc4)cc3C(=O)N([C@@H](C)CO)C[C@H]2C)cc1`?
Casp6 inh: 1; esBAF inh: 2; XiGFP reactiv: -1

Results for CCS(=O)(=O)Nc1ccc2c(c1)C(=O)N(C)[C@H]1CC[C@@H](CC(=O)NCCOC)O[C@H]1CO2 ?
Casp6 inh: 4; esBAF inh: 4; XiGFP reactiv: 0

How did O=C(Nc1ccc2nsnc2c1)N1CCCCC1 do in these assays?
MITF act: 19; esBAF inh: 19; NSD2 HMT inh: -6; Wnt act: 10

How did Cc1ccc(OCCOc2ccc(Br)cc2)c([N+](=O)[O-])n1 do in these assays?
Casp6 inh: 1; MITF act: 123*; esBAF inh: 65*; NSD2 HMT inh: 0; XiGFP reactiv: 0; Wnt act: 13

How did Cc1nc2ccc(C(=O)Nc3ccc(N(C)C)cc3)cc2s1 do in these assays?
Casp6 inh: 1; MITF act: 0; NSD2 HMT inh: 0; XiGFP reactiv: 0; Wnt act: 0

How did CC(C)c1ccc(NCCC(=O)c2cccs2)cc1 do in these assays?
MITF act: 44; NSD2 HMT inh: 1; XiGFP reactiv: 0

How did COc1cccc(OCc2cc(C(=O)N3CCN(c4ccccc4OC)CC3)no2)c1 do in these assays?
Casp6 inh: 0; MITF act: 83*; esBAF inh: 77*; NSD2 HMT inh: 0; XiGFP reactiv: 0; Wnt act: 37*

How did CO[C@@H]1CN(C)C(=O)c2cc(NS(=O)(=O)c3c(C)noc3C)ccc2OC[C@H](C)NC[C@@H]1C do in these assays?
Casp6 inh: -1; esBAF inh: 1; XiGFP reactiv: 0

How did O=[N+]([O-])c1cc(F)c2cccnc2c1O do in these assays?
Casp6 inh: 92*; MITF act: -15; esBAF inh: -13; NSD2 HMT inh: 11; XiGFP reactiv: 0; Wnt act: 7

Results for COCC(=O)Nc1ccc2c(c1)[C@H]1C[C@H](CC(=O)NCc3ccncc3)O[C@H](CO)[C@H]1O2 ?
Casp6 inh: -3; esBAF inh: 4; XiGFP reactiv: 0

How did CC(C)NC(=O)N(C)C[C@@H]1Oc2cc(-c3ccccc3F)ccc2S(=O)(=O)N([C@@H](C)CO)C[C@@H]1C do in these assays?
Casp6 inh: 4; esBAF inh: 0; XiGFP reactiv: 0

Results for COc1ccc(CCn2c(N)c(S(=O)(=O)c3cccs3)c3nc4ccccc4nc32)cc1OC ?
MITF act: 4; esBAF inh: -6; NSD2 HMT inh: -10; Wnt act: 2

How did O=C(N/N=C/c1ccco1)Nc1ccccc1 do in these assays?
MITF act: 48; esBAF inh: 9; NSD2 HMT inh: 1; XiGFP reactiv: 0; Wnt act: 38*

How did C[C@@H]1CN([C@@H](C)CO)C(=O)c2cccc(NS(=O)(=O)c3cccs3)c2O[C@H]1CN(C)C(=O)Nc1ccccc1 do in these assays?
esBAF inh: -2; XiGFP reactiv: -1

What do the screens show for `Cc1cc(C)n(-c2nnc3c4ccccc4n(C)c3n2)n1`?
Casp6 inh: 0; NSD2 HMT inh: 0; XiGFP reactiv: 0; Wnt act: 48*

Results for CC(=O)N(C)C[C@@H]1Oc2cc(C#Cc3cccc(F)c3)ccc2S(=O)(=O)N([C@@H](C)CO)C[C@H]1C ?
Casp6 inh: 1; esBAF inh: -1; XiGFP reactiv: -1

Results for O=C(Cc1ccc2c(c1)OCCO2)c1c(O)cc(O)cc1O ?
Casp6 inh: 21; MITF act: 39; esBAF inh: 55*; NSD2 HMT inh: 4; Wnt act: 8

Results for C[C@H](O)C#Cc1ccc2c(c1)O[C@@H](CN(C)C(=O)CN(C)C)[C@@H](C)CN([C@@H](C)CO)S2(=O)=O ?
Casp6 inh: 0; esBAF inh: 1; XiGFP reactiv: -1

Results for O=C(C[C@@H]1CC[C@@H]2[C@H](COC[C@@H](O)CN2Cc2cc(F)ccc2F)O1)NCc1ccc(Oc2ccccc2)cc1 ?
esBAF inh: 11; XiGFP reactiv: 0
